The values below come from PubChem BioAssay.

The source made the active and inactive calls.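 How the source made its calls, unless noted: active means visually confirmed hit in the image check and inhibition above 20%; inconclusive means visually confirmed hit but inhibition not above 20%; inactive means no visual hit in the image check.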

The nature of assay [1]: inhibitors of TNFa-induced NFkB p65 translocation, primary screen, imaging, HUVEC, MLSMR starter and 10KST1 sets (AID 438;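 active means inhibition above 20% together with a positive visual image hit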;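 further: compound added about 3h40 before a 20 min TNFalpha stimulation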;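 on inhibition: signal is the nuclear over cytoplasmic p65 intensity ratio per well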). As to conditions: HUVEC TNFa-induced p65 nuclear translocation; cell count: measured here: nuclei count (cytotoxicity indicator), at 2.08 µM; inhibition: at 2 µM, stronger effect = higher value, 0% TNFa-plus-vehicle, 100% no-TNFa wells.
The nature of assay [2]: endothelial E-selectin expression blockers – imaging, HUVEC, immunofluorescence, MLSMR starter and 10KST1 sets, primary screen (AID 487).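 On inhibition: signal is fraction of cell area covered by stained E-selectin grains.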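 On nuclei count: 100% = median nuclei count of all wells on the same plate.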 To be noted: HUVEC TNFalpha-induced E-selectin immunofluorescence imaging, at 2 µM; inhibition: stronger effect = higher value; nuclei count: measured here: cell number, toxicity.
Assay [3] is described as follows: Primary imaging screen for DUSP6 inhibitors that restore phospho-Erk in transfected HeLa cells, chemical complementation (AID 609;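 active means compounds giving at least 50% inhibition in the cell-based MKP-3 phosphatase rescue imaging test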;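 on inhibition: phospho-Erk level distribution per well compared with pooled transfected vehicle control wells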). To be noted: HeLa MKP-3 transfected, phospho-Erk imaging KS statistic, at 10 µM, cells stimulated with TPA for 15 min.
Assay [4] concerns the target Dual specificity protein phosphatase 6 (Homo sapiens) (UniProt Q16828). The assay is described as above. As to conditions: HeLa MKP-3 transfected, phospho-Erk imaging KS statistic; at 10 µM; stronger effect = higher value; cells stimulated with TPA for 15 min.
The target of assay [5] is Voltage-gated potassium channel subunit beta-2 (Rattus norvegicus) (UniProt P62483). The assay can be described thus: inhibitors of rat Kvbeta2 reductase activity – biochemical, NADPH fluorescence, primary screen (AID 622;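 active means fluorescence slope higher than the sample average by over 3 SD, cut at about -0.22 in these data, passing the limit was not always enough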;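 further: slope of raw intensity against log time taken from 70 to 1610 s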). To be noted: recombinant KvBeta, 4-cyanobenzaldehyde reduction, at 10 µM, stronger effect = higher value.
Chain of Voltage-gated potassium channel subunit beta-2 (Rattus norvegicus) (P62483 whole entry, looked up): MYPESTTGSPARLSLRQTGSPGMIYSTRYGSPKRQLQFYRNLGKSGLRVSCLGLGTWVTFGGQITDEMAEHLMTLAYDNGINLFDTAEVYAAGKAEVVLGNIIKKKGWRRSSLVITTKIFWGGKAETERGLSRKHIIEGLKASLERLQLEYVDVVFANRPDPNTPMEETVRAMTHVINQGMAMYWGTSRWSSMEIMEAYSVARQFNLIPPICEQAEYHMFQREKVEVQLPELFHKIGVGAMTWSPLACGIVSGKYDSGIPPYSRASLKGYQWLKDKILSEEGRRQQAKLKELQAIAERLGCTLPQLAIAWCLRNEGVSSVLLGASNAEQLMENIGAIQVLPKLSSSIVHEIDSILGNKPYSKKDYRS
The target is the same in assay [6]. Briefly: enhancers of rat Kvbeta2 NADPH turnover – biochemical, NADPH fluorescence, primary screen (AID 623;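 active means NADPH fluorescence slope more negative than the mean of all samples by about 3 SD, 99.7% confidence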;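 further: fluorescence intensity change per second fitted from 20 to 320 s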). To be noted: Recombinant KvBeta, NADPH fluorescence decrease slope, 10 min; at 10 µM; stronger effect = lower value.
Assay [7] deals with Alpha-2C adrenergic receptor (Homo sapiens) (UniProt P18825). Briefly: compounds altering alpha2C-coupled GIRK flux – cell-based, HEK293 alpha2C/GIRK1/2, thallium flux, primary screen (AID 624;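 active means fluorescence slope after compound addition differing from the mean of all screened samples at 99.7% confidence, in either direction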;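 further: slope of fluorescence ratio to pre-addition baseline per second over 15 to 24 s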). To be noted: thallium flux BTC fluorescence, at 10 µM, actives lie on both sides.
Chain of Alpha-2C adrenergic receptor (Homo sapiens) (P18825 whole entry, looked up): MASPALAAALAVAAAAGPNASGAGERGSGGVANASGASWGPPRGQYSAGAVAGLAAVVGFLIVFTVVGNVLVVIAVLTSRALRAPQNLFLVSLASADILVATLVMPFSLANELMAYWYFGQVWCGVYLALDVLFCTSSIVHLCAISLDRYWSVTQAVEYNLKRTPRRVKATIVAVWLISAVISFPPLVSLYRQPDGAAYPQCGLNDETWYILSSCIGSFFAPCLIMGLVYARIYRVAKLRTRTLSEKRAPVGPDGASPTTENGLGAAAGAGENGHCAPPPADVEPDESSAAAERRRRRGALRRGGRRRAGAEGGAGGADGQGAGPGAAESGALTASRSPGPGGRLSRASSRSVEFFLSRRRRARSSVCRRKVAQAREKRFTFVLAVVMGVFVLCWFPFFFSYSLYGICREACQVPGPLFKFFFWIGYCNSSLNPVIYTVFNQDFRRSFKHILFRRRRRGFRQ
A short description of assay [8]: inhibitors of larval lipid processing in zebrafish, primary screen, whole organism, PED6 fluorescence, gall bladder and intestine (AID 686;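 active means a full or partial loss of lipid-probe fluorescence in the fish gall bladder, intestine or both, judged by eye; inactive means no fluorescence loss, or compound toxic to the fish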;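 further: larvae 5 to 7 days old with five fish per well; signal comes from phospholipase A2 cleavage of quenched PED6 carried via bile; overnight exposure to compound and PED6 before scoring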). To be noted: Zebrafish larvae PED6 lipid processing, fluorescence scoring; screened at 20 µM (by protocol). The method, boiled down:
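system = live zebrafish larvae aged 5-7 days, whole organism | probe or stimulus = ingested quenched lipid PED6 at 100 nM | doses = 20 µM single dose | timing = overnight exposure | detection = fluorescence microscopy with visual scoring of gall bladder and intestine | read-out = visual per-well fluorescence inhibition score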

Assay [9] is described as follows: loss of swimming-algae plug formation – whole organism, Chlamydomonas reinhardtii, WT vs cilia-less mutant, absorbance, 96-well, primary screen (AID 463189;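 active means inhibition at or above 50% relative to wild type and mutant plate controls; inactive means inhibition below 50%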;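 further: 0% = wild type cc124 cells in DMSO and 100% = ciliumless bld1 mutant cells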). To be noted: Chlamydomonas reinhardtii gravitaxis, OD600 absorbance, 2 days; at 10 µM; stronger effect = higher value.
Setting [10] is: measured here: cell density z-score.
The mark [11] stands for this setting: measured here: nuclear c-Myc green intensity z-score.
Setting [12] is: measured here: nuclear pErk red intensity z-score, stronger effect = higher value.

Chain of Dual specificity protein phosphatase 6 (Homo sapiens) (Q16828 whole entry, looked up): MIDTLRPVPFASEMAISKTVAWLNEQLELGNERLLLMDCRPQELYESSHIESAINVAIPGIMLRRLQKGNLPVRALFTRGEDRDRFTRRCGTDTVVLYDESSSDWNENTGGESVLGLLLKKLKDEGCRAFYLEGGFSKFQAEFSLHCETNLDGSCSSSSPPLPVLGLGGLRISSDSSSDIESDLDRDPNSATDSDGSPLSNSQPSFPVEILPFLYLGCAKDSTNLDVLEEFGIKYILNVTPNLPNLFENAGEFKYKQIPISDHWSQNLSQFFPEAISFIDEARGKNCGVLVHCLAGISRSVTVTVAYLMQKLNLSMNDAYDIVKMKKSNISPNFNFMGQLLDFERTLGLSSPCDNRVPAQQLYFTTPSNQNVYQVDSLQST

As to `C=CCc1cccc(/C=N/c2ncn[nH]2)c1O`, the cell count in assay [1] amounted to 470. In addition, the inhibition was -9% (inactive) in assay [1], -90.5% (inactive) in [2], 11.9% (inactive) in [4] and -13.3% (inactive) in assay [9]. In assay [2], this molecule came in with a nuclei count of 148%. The z-score is -0.648 in assay [3] (setting [10]), 0.659 in [3] (setting [11]) and -0.784 in assay [3] (setting [12]). In addition, in [5], the fluorescence slope was -0.491 (inactive). The NADPH fluorescence slope in assay [6] was -0.000107 (inactive). The slope in [7] is 0.00453 (inactive). In [8], the molecule was classed as inactive.
Take `c1coc(CNc2ncnc3ccccc23)c1`: in [1], the cell count is 553. Also, the inhibition in assay [1] is -2.6% (inactive); in assay [2], 2.7% (inactive); in [4], 14% (inactive); in assay [9] it was 12.9% (inactive). The same molecule returned a nuclei count in [2] of 155%. Moreover, the z-score in assay [3] (setting [10]) was 0.847; in [3] (setting [11]), -1.11; in assay [3] (setting [12]) it was 1.51. In addition, the fluorescence slope in assay [5] was -0.479 (inactive). Besides, the NADPH fluorescence slope in [6] is -0.000192 (inactive). Besides, the slope in assay [7] was 0.00559 (inactive). For the same molecule, the outcome in [8] was “inactive; toxic”.
Turning to `COc1ccc(C2C(C#N)=C(SC)NC3=C2C(=O)CC(C)(C)C3)cc1` (centres undefined), in assay [1], the cell count was determined as 369. The inhibition in assay [1] was -8.9% (inactive); in assay [2], -30.1% (inactive); in assay [4] it was -12.6% (inactive); in [9] it was 27.3% (inactive). The same molecule displayed a nuclei count in assay [2] of 156%. The results for the z-score in assay [3] (setting [10]), in [3] (setting [11]) and in [3] (setting [12]) were 1.03, -0.788 and 1.1, respectively. Further, the fluorescence slope in assay [5] was -0.411 (inactive). Also, in assay [6], the NADPH fluorescence slope was -9.7e-05 (inactive). Besides, the slope in assay [7] was 0.00455 (inactive). Besides, the molecule was called inactive in assay [8].
Turning to `Cc1nnc(C)n1/N=C/c1cccn1C`, in assay [1], the cell count came to 300. The inhibition in assay [1] is -9.7% (inactive); in [2] it was -14.9% (inactive); in assay [4], 3.5% (inactive); in [9] it was -5.16% (inactive). The same molecule displayed a nuclei count in assay [2] of 136%. Moreover, the values for the z-score in assay [3] (setting [10]), in assay [3] (setting [11]) and in assay [3] (setting [12]) were -0.977, 2.09 and -1.42, respectively. Further, the fluorescence slope in [5] was -0.412 (inactive). In addition, the NADPH fluorescence slope in [6] was -0.00014 (inactive). The slope in assay [7] is 0.00647 (inactive). The result in [8] was inactive.
On to `Clc1ccc2[nH]c3c(NCCCN4CCOCC4)ncnc3c2c1`, for which, in assay [1], the cell count amounted to 471. Besides, the inhibition in assay [1] was -7.1% (inactive); in assay [2], -31.4% (inactive); in [4], -13.3% (inactive); in assay [9], -7.19% (inactive). In assay [2], the nuclei count amounted to 102%. Also, the z-score in assay [3] (setting [10]) was -0.293; in [3] (setting [11]), -0.352; in assay [3] (setting [12]), 1.38. For the same molecule, in assay [5], the fluorescence slope is -0.52 (inactive). The NADPH fluorescence slope in assay [6] is 6.4e-06 (inactive). Further, the slope in assay [7] is 0.00501 (inactive). The molecule was classed as inactive in assay [8].
Turning to `CCCCCc1nc2sc3c(c2c(=O)n1N)CCC3`, the cell count in assay [1] was 632. In addition, the inhibition in [1] is -11.1% (inactive); in [2] it was 46.3% (inactive); in [4] it was -9.7% (inactive); in assay [9] it was 68.1% (active). For the same molecule, the nuclei count in [2] is 166%. The z-score was -1.49 in assay [3] (setting [10]), 2.03 in [3] (setting [11]) and 1.67 in assay [3] (setting [12]). For the same molecule, in assay [5], the fluorescence slope is -0.507 (inactive). Besides, the NADPH fluorescence slope in assay [6] was -0.000102 (inactive). Besides, the slope in [7] was 0.00473 (inactive). Besides, the result in assay [8] was inactive.
Regarding `CN(C)c1nc2sc3c(c2c(=O)n1C)CC(C)(C)OC3`, the cell count in [1] stood at 651. For the same molecule, the inhibition in assay [1] was -12.1% (inactive); in assay [2], -452% (inactive); in [4], -0.159% (inactive); in assay [9] it was 157% (active). For the same molecule, the nuclei count in [2] is 185%. The z-score is -0.36 in assay [3] (setting [10]), 0.198 in assay [3] (setting [11]) and 1 in assay [3] (setting [12]). For the same molecule, in assay [5], the fluorescence slope was -0.514 (inactive). In assay [6], the NADPH fluorescence slope is -4.6e-05 (inactive). For the same molecule, the slope in assay [7] is 0.00471 (inactive). Also, in assay [8], the result was inactive.
Take `COc1cc(NC2=CC(=O)CC(C)(C)C2)cc(OC)c1OC`: the cell count in [1] was 584. The inhibition in assay [1] is -15% (inactive); in assay [2], -72.4% (inactive); in assay [4] it was -1.98% (inactive); in assay [9], -4.05% (inactive). Besides, the nuclei count in assay [2] amounted to 141%. Further, the results for the z-score in assay [3] (setting [10]), in assay [3] (setting [11]) and in assay [3] (setting [12]) were -0.351, -0.143 and 0.715, respectively. Further, in assay [5], the fluorescence slope is -0.488 (inactive). The NADPH fluorescence slope in assay [6] is -3.8e-05 (inactive). The slope in [7] was 0.00597 (inactive). Moreover, the outcome in assay [8] was inactive.
Turning to `COc1cc(C(=O)Nc2nccs2)cc(OC)c1OC`, the cell count in assay [1] is 542. Besides, the inhibition in [1] was -19.4% (inactive); in [2], 53.4% (inactive); in [4] it was -13.3% (inactive); in assay [9], -0.002% (inactive). In [2], this molecule came in with a nuclei count of 163%. Besides, the z-score in assay [3] (setting [10]) is 1.12; in assay [3] (setting [11]), -0.213; in assay [3] (setting [12]) it was 0.494. Further, the fluorescence slope in assay [5] was -0.409 (inactive). The NADPH fluorescence slope in assay [6] is -6e-05 (inactive). Besides, the slope in [7] was 0.00501 (inactive). In assay [8], the molecule was classed as inactive.
Consider `O=C(O)CC(SCc1ccc(C(=O)O)o1)C(=O)O` (centres undefined), for which the cell count in assay [1] came to 330. Moreover, the inhibition in assay [1] is -17.8% (inactive); in assay [2] it was -29.5% (inactive); in [4], 5.57% (inactive); in assay [9] it was 48.4% (inactive). The molecule further registered a nuclei count in assay [2] of 105%. Also, the z-score in [3] (setting [10]) is 1.04; in assay [3] (setting [11]) it was -0.311; in assay [3] (setting [12]) it was -0.367. The fluorescence slope in assay [5] was -0.528 (inactive). The NADPH fluorescence slope in assay [6] was -7.5e-06 (inactive). The slope in assay [7] is 0.00659 (inactive). For the same molecule, the molecule was classed as inactive in assay [8].
Turning to `CC(C)c1nc(N2CCOCC2)c(C#N)c2c1CCC2`, the cell count in [1] is 533. The inhibition in [1] is 2.9% (inactive); in [2] it was -92.4% (inactive); in assay [4] it was 10.5% (inactive); in [9] it was -0.955% (inactive). The molecule also yielded a nuclei count in [2] of 140%. Further, the z-score in [3] (setting [10]) was 0.739; in assay [3] (setting [11]), -0.974; in assay [3] (setting [12]), -0.00414. The fluorescence slope in assay [5] is -0.511 (inactive). In addition, the NADPH fluorescence slope in assay [6] was 3.3e-06 (inactive). Further, in assay [7], the slope is 0.0055 (inactive). For the same molecule, the outcome in assay [8] was “inactive; toxic”.
As to `O=C(Nc1ncn[nH]1)c1c(Cl)ccc(Cl)c1Cl`, the cell count in assay [1] amounted to 597. Besides, the inhibition in assay [1] is -1.6% (inactive); in [2] it was 20% (inactive); in assay [4], -15% (inactive); in assay [9], 0.721% (inactive). The nuclei count in assay [2] was determined as 162%. In addition, the z-score in assay [3] (setting [10]) is -1.37; in assay [3] (setting [11]) it was 0.992; in assay [3] (setting [12]) it was 0.69. The fluorescence slope in assay [5] was -0.362 (inactive). Further, the NADPH fluorescence slope in assay [6] is -8.7e-06 (inactive). Also, the slope in assay [7] is 0.00528 (inactive). The outcome in assay [8] was inactive.
Take `Cc1c(NS(=O)(=O)c2cccc3nsnc23)c(=O)n(-c2ccccc2)n1C`: the cell count in assay [1] worked out at 549. Besides, the inhibition in [1] was -1.1% (inactive); in assay [2], -51.8% (inactive); in assay [4] it was -6.06% (inactive); in [9] it was -6.26% (inactive). Moreover, the nuclei count in [2] worked out at 154%. The z-score in [3] (setting [10]) was 0.537; in assay [3] (setting [11]) it was 0.599; in assay [3] (setting [12]), -0.221. Besides, the fluorescence slope in assay [5] is -0.499 (inactive). In assay [6], the NADPH fluorescence slope was -3.8e-05 (inactive). Moreover, the slope in [7] is 0.00709 (inactive). Besides, the call in assay [8] was inactive.
